Measured values published in ChEMBL document CHEMBL2202955, “Identification of Potent, Selective, Cell-Active Inhibitors of the Histone Lysine Methyltransferase EZH2” (ACS Med Chem Lett, 2012).
The source made the active and inactive calls. No cut-off for these calls is given here.

Columns and labels:
[1] = biological target: T1, Histone-lysine N-methyltransferase EHMT2 (Homo sapiens, UniProt Q96KQ7); experiment: Inhibition of G9a using histone H3 as substrate preincubated for 10 mins followed by addition of [3H]SAM and incubated for 60 mins
T1 sequence (Q96KQ7 whole entry): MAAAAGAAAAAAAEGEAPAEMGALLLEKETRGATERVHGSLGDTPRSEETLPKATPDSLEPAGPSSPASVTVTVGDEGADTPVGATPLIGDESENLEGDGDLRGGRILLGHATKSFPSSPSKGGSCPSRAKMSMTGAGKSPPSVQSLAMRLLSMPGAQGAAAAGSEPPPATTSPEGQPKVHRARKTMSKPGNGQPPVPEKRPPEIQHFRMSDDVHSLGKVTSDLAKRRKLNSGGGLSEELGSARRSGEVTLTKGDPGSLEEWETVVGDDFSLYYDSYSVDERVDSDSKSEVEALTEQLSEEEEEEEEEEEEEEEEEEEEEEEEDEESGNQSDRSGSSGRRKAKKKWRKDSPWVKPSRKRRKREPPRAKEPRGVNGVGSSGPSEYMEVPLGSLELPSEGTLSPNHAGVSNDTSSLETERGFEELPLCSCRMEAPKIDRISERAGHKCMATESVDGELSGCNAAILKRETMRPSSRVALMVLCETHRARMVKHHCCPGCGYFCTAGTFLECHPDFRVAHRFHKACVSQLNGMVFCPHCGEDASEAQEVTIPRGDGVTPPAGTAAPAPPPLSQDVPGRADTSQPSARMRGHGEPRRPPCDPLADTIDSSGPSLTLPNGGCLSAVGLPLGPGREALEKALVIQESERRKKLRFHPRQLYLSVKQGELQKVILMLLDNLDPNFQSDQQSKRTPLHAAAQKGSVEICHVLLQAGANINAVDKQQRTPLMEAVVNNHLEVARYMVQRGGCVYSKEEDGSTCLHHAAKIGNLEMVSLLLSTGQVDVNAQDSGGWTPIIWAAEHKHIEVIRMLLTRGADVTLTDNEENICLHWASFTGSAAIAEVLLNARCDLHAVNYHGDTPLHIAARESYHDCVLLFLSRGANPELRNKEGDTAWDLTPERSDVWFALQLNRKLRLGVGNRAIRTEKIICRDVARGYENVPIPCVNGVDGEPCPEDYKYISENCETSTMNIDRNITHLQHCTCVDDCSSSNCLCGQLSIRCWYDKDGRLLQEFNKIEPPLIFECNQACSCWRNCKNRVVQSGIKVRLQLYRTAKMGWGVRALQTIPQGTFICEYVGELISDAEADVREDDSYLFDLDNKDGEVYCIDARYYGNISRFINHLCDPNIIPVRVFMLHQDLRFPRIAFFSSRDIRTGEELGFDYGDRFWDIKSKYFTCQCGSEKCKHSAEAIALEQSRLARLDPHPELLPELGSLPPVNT
Method in brief: (§1)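 Panel of methyltransferases tested for selectivity. […] Values are the mean of at least two independent replicates.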

[2] = biological target: T2, Histone-lysine N-methyltransferase EZH2 (Homo sapiens, UniProt Q15910); experiment: Inhibition of EZH2-mediated nuclear H3K27 methylation in human HCC1806 cells after 72 hrs by immunofluorescence analysis; format: cell-based
Method in brief: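 HCC1806 breast cancer cells were exposed to compound for 72 h. Nuclear H3K27me3 was quantified by an immunofluorescence imaging assay and normalized to total H3. Values are the mean of at least three independent replicates.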

[3] = biological target: Protein arginine N-methyltransferase 5 (Homo sapiens, UniProt O14744); experiment: Inhibition of PRMT5 using histone H3 as substrate preincubated for 10 mins followed by addition of [3H]SAM and incubated for 60 mins; method in brief: as §1
Sequence of Protein arginine N-methyltransferase 5 (O14744 whole entry): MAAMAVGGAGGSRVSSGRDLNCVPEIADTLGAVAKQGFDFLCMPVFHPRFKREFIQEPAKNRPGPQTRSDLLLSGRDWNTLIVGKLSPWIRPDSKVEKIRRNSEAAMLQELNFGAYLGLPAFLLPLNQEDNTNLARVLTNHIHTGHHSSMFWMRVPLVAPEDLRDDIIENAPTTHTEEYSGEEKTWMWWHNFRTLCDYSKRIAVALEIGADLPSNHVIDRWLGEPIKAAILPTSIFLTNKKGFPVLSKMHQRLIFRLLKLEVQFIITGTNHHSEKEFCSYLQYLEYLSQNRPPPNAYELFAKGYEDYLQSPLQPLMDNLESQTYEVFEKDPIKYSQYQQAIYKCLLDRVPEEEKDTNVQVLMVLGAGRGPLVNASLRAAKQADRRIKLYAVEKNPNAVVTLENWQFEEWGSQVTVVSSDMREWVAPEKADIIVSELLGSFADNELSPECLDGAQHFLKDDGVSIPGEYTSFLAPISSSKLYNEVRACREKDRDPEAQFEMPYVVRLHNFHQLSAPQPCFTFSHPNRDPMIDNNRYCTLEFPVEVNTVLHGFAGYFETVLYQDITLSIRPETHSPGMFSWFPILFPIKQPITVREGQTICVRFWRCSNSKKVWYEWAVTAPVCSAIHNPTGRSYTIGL

[4] = biological target: Histone-lysine N-methyltransferase SUV39H2 (Homo sapiens, UniProt Q9H5I1); experiment: Inhibition of SUV39H2 using histone H3 as substrate preincubated for 10 mins followed by addition of [3H]SAM and incubated for 60 mins; method in brief: as §1
Sequence of Histone-lysine N-methyltransferase SUV39H2 (Q9H5I1 whole entry): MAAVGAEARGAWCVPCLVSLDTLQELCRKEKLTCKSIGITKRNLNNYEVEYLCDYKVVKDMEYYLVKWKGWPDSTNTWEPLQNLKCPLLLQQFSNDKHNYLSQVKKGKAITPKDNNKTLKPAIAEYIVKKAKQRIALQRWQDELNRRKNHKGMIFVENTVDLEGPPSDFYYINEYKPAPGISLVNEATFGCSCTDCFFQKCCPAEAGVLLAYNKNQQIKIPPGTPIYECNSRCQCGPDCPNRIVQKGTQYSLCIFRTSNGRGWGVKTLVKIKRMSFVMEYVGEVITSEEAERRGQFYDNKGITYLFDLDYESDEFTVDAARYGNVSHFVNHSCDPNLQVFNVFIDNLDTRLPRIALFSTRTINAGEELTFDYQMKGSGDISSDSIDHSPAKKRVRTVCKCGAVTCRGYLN

[5] = biological target: T3, Histone-lysine N-methyltransferase SUV39H1 (Homo sapiens, UniProt O43463); experiment: Inhibition of SUV39H1 using histone H3 as substrate preincubated for 10 mins followed by addition of [3H]SAM and incubated for 60 mins; method in brief: as §1
T3 sequence (O43463 whole entry): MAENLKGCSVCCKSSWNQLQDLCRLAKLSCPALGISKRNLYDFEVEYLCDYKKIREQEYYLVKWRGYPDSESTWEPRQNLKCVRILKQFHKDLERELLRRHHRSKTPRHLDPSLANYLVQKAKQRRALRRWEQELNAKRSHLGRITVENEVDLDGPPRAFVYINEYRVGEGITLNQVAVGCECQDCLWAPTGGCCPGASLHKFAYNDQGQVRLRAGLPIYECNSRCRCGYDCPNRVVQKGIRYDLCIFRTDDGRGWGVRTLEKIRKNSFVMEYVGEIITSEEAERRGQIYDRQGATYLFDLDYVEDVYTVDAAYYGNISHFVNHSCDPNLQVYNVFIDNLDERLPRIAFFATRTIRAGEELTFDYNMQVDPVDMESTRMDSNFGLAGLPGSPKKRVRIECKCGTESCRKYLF

[6] = biological target: DNA (cytosine-5)-methyltransferase 1 (Homo sapiens, UniProt P26358); experiment: Inhibition of DNMT1 using polydi-dc as substrate preincubated for 10 mins followed by addition of [3H]SAM and incubated for 60 mins; method in brief: as §1
Sequence of DNA (cytosine-5)-methyltransferase 1 (P26358 whole entry): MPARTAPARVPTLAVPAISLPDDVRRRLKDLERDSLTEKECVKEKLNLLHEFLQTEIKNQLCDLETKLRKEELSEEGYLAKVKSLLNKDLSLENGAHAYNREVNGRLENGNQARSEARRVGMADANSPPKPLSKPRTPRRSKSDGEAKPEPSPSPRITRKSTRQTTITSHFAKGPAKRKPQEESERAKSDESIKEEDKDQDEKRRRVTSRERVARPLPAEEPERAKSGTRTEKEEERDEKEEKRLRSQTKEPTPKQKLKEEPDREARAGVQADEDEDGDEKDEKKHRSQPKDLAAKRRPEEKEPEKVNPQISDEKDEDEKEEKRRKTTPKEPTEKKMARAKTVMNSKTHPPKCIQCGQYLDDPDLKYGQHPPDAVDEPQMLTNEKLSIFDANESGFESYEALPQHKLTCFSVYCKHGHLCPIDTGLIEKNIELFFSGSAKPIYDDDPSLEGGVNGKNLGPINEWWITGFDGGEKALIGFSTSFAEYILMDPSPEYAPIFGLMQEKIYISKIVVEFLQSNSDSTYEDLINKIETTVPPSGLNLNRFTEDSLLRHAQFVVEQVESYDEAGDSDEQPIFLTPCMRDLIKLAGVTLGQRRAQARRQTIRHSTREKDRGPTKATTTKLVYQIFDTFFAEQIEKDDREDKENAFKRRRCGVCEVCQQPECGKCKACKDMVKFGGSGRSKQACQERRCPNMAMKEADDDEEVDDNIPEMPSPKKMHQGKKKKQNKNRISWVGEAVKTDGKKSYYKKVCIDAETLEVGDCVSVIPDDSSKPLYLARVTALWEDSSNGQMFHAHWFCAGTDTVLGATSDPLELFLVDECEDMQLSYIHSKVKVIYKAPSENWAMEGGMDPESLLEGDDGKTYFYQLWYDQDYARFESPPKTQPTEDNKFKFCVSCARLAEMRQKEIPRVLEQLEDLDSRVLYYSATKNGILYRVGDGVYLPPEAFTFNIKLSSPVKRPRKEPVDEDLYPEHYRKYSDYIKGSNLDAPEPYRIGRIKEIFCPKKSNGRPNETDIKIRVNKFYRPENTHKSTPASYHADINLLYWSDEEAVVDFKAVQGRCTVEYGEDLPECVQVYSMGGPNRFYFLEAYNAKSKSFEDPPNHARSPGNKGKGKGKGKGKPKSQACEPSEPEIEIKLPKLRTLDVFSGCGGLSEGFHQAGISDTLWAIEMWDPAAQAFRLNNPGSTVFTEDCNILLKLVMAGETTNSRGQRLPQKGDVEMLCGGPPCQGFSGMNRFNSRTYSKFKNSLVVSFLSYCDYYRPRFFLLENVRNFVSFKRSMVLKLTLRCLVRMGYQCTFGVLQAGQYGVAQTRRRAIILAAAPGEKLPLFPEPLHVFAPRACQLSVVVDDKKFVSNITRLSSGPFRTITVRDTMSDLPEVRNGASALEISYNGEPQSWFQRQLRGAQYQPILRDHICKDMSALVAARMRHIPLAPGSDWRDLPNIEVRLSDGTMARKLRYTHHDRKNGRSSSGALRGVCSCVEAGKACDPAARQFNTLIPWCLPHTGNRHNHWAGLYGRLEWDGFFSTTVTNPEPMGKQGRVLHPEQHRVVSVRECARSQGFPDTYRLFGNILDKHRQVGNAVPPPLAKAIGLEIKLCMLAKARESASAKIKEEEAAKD

[7] = biological target: T2, Histone-lysine N-methyltransferase EZH2; experiment: Inhibition of EZH2-mediated proliferation of human ZR-75-1 cells after 6 days by chemiluminescence analysis; format: cell-based
Target sequence in this assay (Q15910 whole entry, looked up): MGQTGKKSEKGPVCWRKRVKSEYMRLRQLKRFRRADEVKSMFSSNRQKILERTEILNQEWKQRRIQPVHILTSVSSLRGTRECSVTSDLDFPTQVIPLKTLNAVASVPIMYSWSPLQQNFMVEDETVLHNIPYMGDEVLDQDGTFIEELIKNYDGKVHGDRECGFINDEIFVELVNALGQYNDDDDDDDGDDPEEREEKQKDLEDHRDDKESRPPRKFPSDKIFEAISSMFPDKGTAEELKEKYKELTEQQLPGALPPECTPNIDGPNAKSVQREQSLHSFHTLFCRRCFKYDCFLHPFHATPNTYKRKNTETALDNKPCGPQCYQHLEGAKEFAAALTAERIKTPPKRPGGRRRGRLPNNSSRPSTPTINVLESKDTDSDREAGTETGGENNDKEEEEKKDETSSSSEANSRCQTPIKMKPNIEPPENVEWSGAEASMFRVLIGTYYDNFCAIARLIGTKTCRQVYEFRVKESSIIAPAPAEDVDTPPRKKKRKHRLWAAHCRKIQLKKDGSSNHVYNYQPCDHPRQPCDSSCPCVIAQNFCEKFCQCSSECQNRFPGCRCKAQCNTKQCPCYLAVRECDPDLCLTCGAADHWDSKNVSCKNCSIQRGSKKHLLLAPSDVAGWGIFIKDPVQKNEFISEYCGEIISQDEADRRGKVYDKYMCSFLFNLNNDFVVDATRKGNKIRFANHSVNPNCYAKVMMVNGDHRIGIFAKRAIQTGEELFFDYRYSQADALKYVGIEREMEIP

[8] = biological target: T2, Histone-lysine N-methyltransferase EZH2; experiment: Inhibition of EZH2-mediated proliferation of human SKBR3 cells after 6 days by chemiluminescence analysis; format: cell-based; details: SK-BR-3
Target sequence in this assay (Q15910 whole entry, looked up): as above

[9] = biological target: T2, Histone-lysine N-methyltransferase EZH2; experiment: Inhibition of EZH2-mediated proliferation of human DU145 cells after 6 days by chemiluminescence analysis; format: cell-based; details: DU-145
Target sequence in this assay (Q15910 whole entry, looked up): as above

[10] = biological target: T2, Histone-lysine N-methyltransferase EZH2; experiment: Inhibition of EZH2-mediated nuclear H3K27 methylation in human HCC1806 cells at >1000 nM after 72 hrs by immunofluorescence analysis; format: cell-based
Method in brief: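 HCC1806 breast cancer cells were exposed to compound for 72 h. Nuclear H3K27me3 was quantified by an immunofluorescence imaging assay and normalized to total H3. […] Values are the mean of at least three independent replicates.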
Target sequence in this assay (Q15910 whole entry, looked up): as above

[11] = biological target: T2, Histone-lysine N-methyltransferase EZH2; experiment: Inhibition of EZH2-mediated proliferation of human PC3 cells after 6 days by chemiluminescence analysis; format: cell-based; details: PC-3
Target sequence in this assay (Q15910 whole entry, looked up): as above

[12] = biological target: T2, Histone-lysine N-methyltransferase EZH2; experiment: Inhibition of EZH2-mediated proliferation of human […] cells after 6 days by chemiluminescence analysis; format: cell-based
Target sequence in this assay (Q15910 whole entry, looked up): as above

[13] = biological target: Histone-lysine N-methyltransferase 2D (Homo sapiens, UniProt O14686); experiment: Inhibition of MLL2 using core histone as substrate preincubated for 10 mins followed by addition of [3H]SAM and incubated for 60 mins; method in brief: as §1
[14] = biological target: Histone-lysine N-methyltransferase 2C (Homo sapiens, UniProt Q8NEZ4); experiment: Inhibition of MLL3 using core histone as substrate preincubated for 10 mins followed by addition of [3H]SAM and incubated for 60 mins; method in brief: as §1
[15] = biological target: Histone-lysine N-methyltransferase 2A (Homo sapiens, UniProt Q03164); experiment: Inhibition of MLL1 using core histone as substrate preincubated for 10 mins followed by addition of [3H]SAM and incubated for 60 mins; method in brief: as §1
[16] = biological target: Histone-lysine N-methyltransferase 2B (Homo sapiens, UniProt Q9UMN6); experiment: Inhibition of MLL4 using core histone as substrate preincubated for 10 mins followed by addition of [3H]SAM and incubated for 60 mins; method in brief: as §1

IC50 [1] [µM]	IC50 [2] [µM]	IC50 [3] [µM]	IC50 [4] [µM]	IC50 [5] [µM]	IC50 [6] [µM]	inhibition [7]	inhibition [8]	inhibition [9]	inhibition [2]	inhibition [10] [%]	inhibition [11]	inhibition [12]	IC50 [13] [µM]	IC50 [14] [µM]	IC50 [15] [µM]	IC50 [16] [µM]	SMILES
> 100	0.079	> 100	> 100	> 100	121												CCCc1cc(C)[nH]c(=O)c1CNC(=O)c1cc(-c2ccc(N3CCN(C)CC3)nc2)cc2c1cnn2C(C)C
> 100	0.324	> 100	> 100	> 100	> 100	Active	Active	Active	Dose-dependent effect	> 90	Active	Active					Cc1cc(C)c(CNC(=O)c2cc(-c3ccc(N4CCN(C)CC4)nc3)cc3c2cnn3C(C)C)c(=O)[nH]1
> 100	0.174	> 100	123	> 100	> 100								> 100	> 100	> 100	> 100	CCCc1cc(C)[nH]c(=O)c1CNC(=O)c1cc(-c2ccnc(N3CCN(C)CC3)c2)cc2c1cnn2C(C)C
